# Experimental data as given in ChEMBL document CHEMBL1145864, “Synthesis and structure-activity relationship of a new series of COX-2 selective inhibitors: 1,5-diarylimidazoles” (J Med Chem, 2003).
# Columns and labels:
# [1] = molecular target: T1, Prostaglandin G/H synthase 2 (Homo sapiens) (UniProt P35354); settings: Blood; at 1 µM
# T1 sequence (whole entry): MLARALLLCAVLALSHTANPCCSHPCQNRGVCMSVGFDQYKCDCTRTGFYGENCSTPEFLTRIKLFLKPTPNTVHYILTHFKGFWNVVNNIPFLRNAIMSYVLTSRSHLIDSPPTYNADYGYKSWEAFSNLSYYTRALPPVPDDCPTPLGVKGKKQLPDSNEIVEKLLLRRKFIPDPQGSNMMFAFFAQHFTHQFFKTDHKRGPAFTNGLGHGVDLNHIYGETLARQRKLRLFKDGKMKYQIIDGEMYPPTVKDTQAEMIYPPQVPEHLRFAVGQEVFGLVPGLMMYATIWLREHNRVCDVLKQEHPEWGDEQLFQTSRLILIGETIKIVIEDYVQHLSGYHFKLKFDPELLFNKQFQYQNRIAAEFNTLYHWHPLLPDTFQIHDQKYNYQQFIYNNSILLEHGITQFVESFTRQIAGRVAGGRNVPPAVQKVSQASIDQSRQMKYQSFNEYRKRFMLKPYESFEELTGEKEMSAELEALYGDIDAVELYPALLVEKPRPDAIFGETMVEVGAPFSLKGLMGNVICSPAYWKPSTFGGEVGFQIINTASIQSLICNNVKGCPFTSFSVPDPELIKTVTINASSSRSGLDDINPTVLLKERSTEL
# [2] = system: Rattus norvegicus; assay: In vivo anti-inflammatory activity by air pouch model at 1 mg/kg perorally in rat.; assay type: functional; settings: route oral
# Outline: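 Rat air pouch: sterile air (20 mL) was injected subcutaneously, with 10 mL refills every 2 days. On day 7, 2 mL of 1% lambda-carrageenan in saline was injected into the pouch. Compound was given orally (suspension in 1% CMC/Tween-80, 10 mL/kg) 0.5 h before carrageenan. At 6 h, exudate was collected and centrifuged, and supernatant PGE2 was measured by ELISA.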
# [3] = molecular target: T1, Prostaglandin G/H synthase 2 (Homo sapiens); settings: Blood; at 10 µM
# [4] = system: Rattus norvegicus; assay: In vivo anti-inflammatory activity determined by rat carrageenan paw edema method at 10 mg/kg perorally; assay type: functional; settings: route oral
# [5] = molecular target: Prostaglandin G/H synthase 1 (Homo sapiens, UniProt P23219); assay type: cell-based, U-937
# [6] = Half life of compound was determined at 1 mg/kg intravenous administration in rat; assay type: ADME, organism-based; design: dose 1 mg/kg, route intravenous; settings: in vivo
# [7] = system: Rattus norvegicus; assay: In vivo analgesic activity of compound was determined by inflammatory hyperalgesia model at 3 mg/kg perorally in rat; assay type: functional; settings: route oral
# Outline: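 Male Sprague–Dawley rats received 1% carrageenan suspension (0.1 mL) into the right hind foot pad. Three hours later, compound (suspended in 1% Tween-80) was given by gavage. After 30 min, a heat stimulus was applied under the inflamed paw and withdrawal latency (s) recorded. The % inhibition of the stimulus-induced latency decrease was calculated relative to the untreated left paw.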
# [8] = system: Rattus norvegicus; assay: Percentage of [51Cr]- secreted in feces was determined by fecal drug-induced bleeding method in rat at 100 mg/kg, bid for 4 days
# [9] = system: Rattus norvegicus; assay: In vivo inhibition of contralateral paw swelling after oral treatment for 28 days (1 mg/kg od) was determined by adjuvabt arthritis in rat; assay type: functional
# Outline: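 Lewis rats (140–170 g, 7 weeks) received 0.5 mg Mycobacterium butyricum in light mineral oil intradermally into the right hind foot pad; controls received incomplete adjuvant. Groups of 10 were dosed orally at 1 mg/kg daily for 28 days, starting on the day of injection. Left hind paw volume was measured plethysmographically at the end and expressed as % inhibition versus controls.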
# [10] = molecular target: T1, Prostaglandin G/H synthase 2 (Homo sapiens); assay: In vitro inhibition of Prostaglandin G/H synthase 2 (COX-2)in human whole blood at 1 uM was determined
# [11] = system: Rattus norvegicus; assay: In vivo anti-inflammatory activity of compound was determined by rat carrageenan paw edema at 10 mg/kg perorally; settings: po
# Chain of Prostaglandin G/H synthase 1 (P23219 whole entry): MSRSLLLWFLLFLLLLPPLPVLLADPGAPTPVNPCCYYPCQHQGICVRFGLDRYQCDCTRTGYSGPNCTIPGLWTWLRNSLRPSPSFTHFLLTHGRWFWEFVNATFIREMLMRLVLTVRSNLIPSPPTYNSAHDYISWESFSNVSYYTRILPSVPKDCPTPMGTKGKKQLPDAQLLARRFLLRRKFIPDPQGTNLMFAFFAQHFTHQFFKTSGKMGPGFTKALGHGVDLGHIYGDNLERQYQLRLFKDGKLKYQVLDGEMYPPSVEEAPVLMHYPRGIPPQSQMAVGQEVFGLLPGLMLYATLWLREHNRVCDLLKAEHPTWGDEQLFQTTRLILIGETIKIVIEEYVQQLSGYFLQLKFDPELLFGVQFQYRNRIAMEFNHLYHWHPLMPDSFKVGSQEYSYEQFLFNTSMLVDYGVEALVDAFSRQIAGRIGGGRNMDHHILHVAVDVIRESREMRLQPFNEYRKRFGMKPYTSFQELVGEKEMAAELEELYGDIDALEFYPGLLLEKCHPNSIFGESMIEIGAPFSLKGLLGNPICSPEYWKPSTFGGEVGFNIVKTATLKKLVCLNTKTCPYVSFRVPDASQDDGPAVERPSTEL
SMILES,inhibition [1] [%],inhibition in vivo at 1 mg/kg [2] [%],inhibition [3] [%],inhibition in vivo at 10 mg/kg [4] [%],IC50 [5] [µM],half-life [6] [h],inhibition in vivo at 3 mg/kg [7] [%],Cr secretion [8] [%],Inhibition [9] [%],inhibition [10] [%],inhibition in vivo at 10 mg/kg [11] [%]
Cc1ccc(-c2c(Cl)ncn2-c2ccc(S(C)(=O)=O)cc2)cc1,90.5,65.5,100,21.6,> 10,1.7,,,,,
CCN(CC)c1ccc(-c2c(Cl)ncn2-c2ccc(S(C)(=O)=O)cc2)cc1,9.7,64.1,100,24.2,> 10,,64.1,,,,
CS(=O)(=O)c1ccc(C2=C(c3ccccc3)C(=O)OC2)cc1 [ROFECOXIB],84.1,95.3,100,33.3,,,83.4,0.6,87,,
COc1ccc(-c2c(Cl)ncn2-c2ccc(S(N)(=O)=O)cc2)cc1F [CIMICOXIB],100,98.2,100,31,3.3,2.9,83.4,0.9,93,,
CCOc1ccc(-c2c(Cl)ncn2-c2ccc(S(N)(=O)=O)cc2)cc1,,98.9,,29.2,2.2,2.2,82.8,0.5,97,,
NS(=O)(=O)c1ccc(-n2cnc(Cl)c2-c2ccccc2)cc1,,96.3,59.5,36.3,5.1,2.9,,,,,
Cc1ccc(-c2cc(C(F)(F)F)nn2-c2ccc(S(N)(=O)=O)cc2)cc1 [CELECOXIB],,93.4,,35.7,,,86.7,0.7,89,,
NS(=O)(=O)c1ccc(-n2cnc(Cl)c2-c2ccc(F)cc2)cc1,,93.2,61.4,38.6,3.1,17,,,,,
COc1ccc(-c2c(Cl)ncn2-c2ccc(S(C)(=O)=O)cc2)cc1Cl,84.1,71.1,100,31.4,> 10,3.6,66.6,,,,
COc1cc(-c2c(Cl)ncn2-c2ccc(S(N)(=O)=O)cc2)ccc1F,,58.9,79.3,14.3,> 1,3.8,38,,,,
COc1ccc2c(c1)c(CC(=O)O)c(C)n2C(=O)c1ccc(Cl)cc1 [INDOMETHACIN],,,,66.2,,,,7.5,94,,
CS(=O)(=O)c1ccc(-n2cnc(Cl)c2-c2ccc3c(c2)OCO3)cc1,60.5,,100,30.6,> 10,3.5,69.9,,,,
COc1cc(-c2c(Cl)ncn2-c2ccc(S(C)(=O)=O)cc2)ccc1F,97.4,15.1,92.6,25,> 10,,20.4,,,,
Cc1ccc(-c2c(Cl)ncn2-c2ccc(S(N)(=O)=O)cc2)cc1,76.1,62.3,100,32.6,2.7,5.2,,,,,
COc1ccc(-c2c(Cl)ncn2-c2ccc(S(C)(=O)=O)cc2)cc1C,100,75.6,100,21.4,> 10,,,,,,
CS(=O)(=O)c1ccc(-c2cnc(C#N)n2-c2ccc(F)cc2)cc1,,79,100,28.5,> 10,,,,,74,
CS(=O)(=O)c1ccc(-n2cnc(Cl)c2-c2ccc(F)cc2)cc1,89,98.1,100,,> 10,21,,,,,41.2
CS(=O)(=O)c1ccc(-n2cnc(Cl)c2-c2ccccc2)cc1,82.6,83.2,96,29.2,> 10,17,,,,,
COc1ccc(-c2c(Cl)ncn2-c2ccc(S(C)(=O)=O)cc2)cc1F,79,89.5,100,24.2,> 10,2.2,80,0.4,86,,
CS(=O)(=O)c1ccc(-c2cnc(Cl)n2-c2ccc(F)cc2)cc1,85.6,55.2,100,20.4,> 10,,,,,,
CN(C)c1ccc(-c2c(Cl)ncn2-c2ccc(S(C)(=O)=O)cc2)cc1Cl,64.6,43,98.9,33.3,1.9,1.2,63.8,,,,
CS(=O)(=O)c1ccc(-n2cnc(Cl)c2-c2ccncc2)cc1,54.5,50.2,82.4,31.7,> 10,,69.4,,,,
